Laboratory results from ChEMBL document CHEMBL4251575, “Design, synthesis, and biological evaluation of 1,3-diarylisoquinolines as novel topoisomerase I catalytic inhibitors” (Eur J Med Chem, 2018).
pIC50: −log10 of the molar value. Structures can show the parent of a compound that is named as a salt. The source made the active and inactive calls. The rule behind the calls is not given here.

Columns and labels:
[1] = tested on: HCT-15; assay: Cytotoxicity against human HCT15 cells after 72 hrs by cell counting kit-8 analysis; type: functional, cell-based; details: HCT-15, 72 h
Method in brief: (§1)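 Cells seeded at 2×10^5 or 1×10^5 per well, grown overnight in medium with 10% FBS at 37 °C, 5% CO₂, then FBS-starved 4 h. Graded compound concentrations given for 72 h. CCK-8 then added for 4 h and absorbance read at 450 nm. IC50 from a four-parameter logistic fit; mean ± S.D. of three experiments, each in triplicate.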

[2] = tested on: DU-145; assay: Cytotoxicity against human DU145 cells after 72 hrs by cell counting kit-8 analysis; type: functional, cell-based; details: DU-145, 72 h; method in brief: as §1
[3] = target: DNA topoisomerase 2-alpha (Homo sapiens) (UniProt P11388); assay: Inhibition of human DNA topoisomerase 2 alpha-mediated DNA relaxation at 100 uM incubated for 30 mins using pBR322 DNA substrate by ethidium bromide dye-based agarose gel electrophoresis relative to control etoposide
Chain of DNA topoisomerase 2-alpha (Homo sapiens) (P11388 whole entry): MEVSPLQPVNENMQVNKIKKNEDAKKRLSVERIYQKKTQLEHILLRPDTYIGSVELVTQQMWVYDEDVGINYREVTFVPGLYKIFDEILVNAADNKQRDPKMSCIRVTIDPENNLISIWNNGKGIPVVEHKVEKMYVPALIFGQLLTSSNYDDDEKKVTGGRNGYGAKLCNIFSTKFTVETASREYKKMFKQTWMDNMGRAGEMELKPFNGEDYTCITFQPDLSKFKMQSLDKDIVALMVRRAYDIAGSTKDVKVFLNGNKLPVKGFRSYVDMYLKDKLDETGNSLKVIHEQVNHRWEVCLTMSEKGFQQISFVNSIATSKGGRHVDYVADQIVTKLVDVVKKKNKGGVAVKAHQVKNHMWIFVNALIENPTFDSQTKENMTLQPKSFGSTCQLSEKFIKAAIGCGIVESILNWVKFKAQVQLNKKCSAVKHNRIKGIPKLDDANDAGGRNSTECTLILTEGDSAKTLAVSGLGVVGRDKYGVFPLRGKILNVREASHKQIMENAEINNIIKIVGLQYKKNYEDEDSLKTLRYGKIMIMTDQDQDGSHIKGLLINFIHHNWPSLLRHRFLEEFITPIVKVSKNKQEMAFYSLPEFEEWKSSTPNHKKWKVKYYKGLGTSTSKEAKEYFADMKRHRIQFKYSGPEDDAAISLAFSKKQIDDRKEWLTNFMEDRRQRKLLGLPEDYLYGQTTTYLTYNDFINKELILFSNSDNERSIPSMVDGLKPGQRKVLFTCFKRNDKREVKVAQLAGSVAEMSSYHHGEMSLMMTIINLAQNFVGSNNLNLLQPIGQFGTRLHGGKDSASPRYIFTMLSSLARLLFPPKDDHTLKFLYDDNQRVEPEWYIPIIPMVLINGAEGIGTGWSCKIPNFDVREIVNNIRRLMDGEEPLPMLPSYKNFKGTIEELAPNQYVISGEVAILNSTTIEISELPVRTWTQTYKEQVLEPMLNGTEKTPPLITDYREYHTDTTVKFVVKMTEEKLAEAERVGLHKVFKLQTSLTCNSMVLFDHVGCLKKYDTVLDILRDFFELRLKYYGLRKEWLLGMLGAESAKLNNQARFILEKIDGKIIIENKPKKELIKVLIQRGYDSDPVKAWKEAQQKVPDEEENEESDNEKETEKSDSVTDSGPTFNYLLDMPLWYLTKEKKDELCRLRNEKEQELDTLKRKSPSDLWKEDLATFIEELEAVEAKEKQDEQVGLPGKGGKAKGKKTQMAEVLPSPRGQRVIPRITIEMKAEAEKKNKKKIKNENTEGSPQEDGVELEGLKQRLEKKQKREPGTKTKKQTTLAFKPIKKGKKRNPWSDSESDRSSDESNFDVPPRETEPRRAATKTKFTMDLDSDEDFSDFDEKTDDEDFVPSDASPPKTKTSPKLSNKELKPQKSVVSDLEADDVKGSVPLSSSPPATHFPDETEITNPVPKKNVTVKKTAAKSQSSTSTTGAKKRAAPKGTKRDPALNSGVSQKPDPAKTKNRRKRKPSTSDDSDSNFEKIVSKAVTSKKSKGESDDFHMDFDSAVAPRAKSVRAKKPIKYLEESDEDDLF
Method in brief: (§2)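 Stopped with EDTA and run on 1% agarose/TAE at 25 V for 4 h. EtBr-stained; supercoiled DNA quantified as % inhibition. Relative values are the ratio to the etoposide control.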

[4] = target: T1, DNA topoisomerase 1 (Homo sapiens) (UniProt P11387); assay: Inhibition of human recombinant DNA topoisomerase 1-mediated DNA relaxation at 100 uM incubated for 30 mins using pBR322 DNA substrate by ethidium bromide dye-based agarose gel electrophoresis
T1 sequence (whole entry): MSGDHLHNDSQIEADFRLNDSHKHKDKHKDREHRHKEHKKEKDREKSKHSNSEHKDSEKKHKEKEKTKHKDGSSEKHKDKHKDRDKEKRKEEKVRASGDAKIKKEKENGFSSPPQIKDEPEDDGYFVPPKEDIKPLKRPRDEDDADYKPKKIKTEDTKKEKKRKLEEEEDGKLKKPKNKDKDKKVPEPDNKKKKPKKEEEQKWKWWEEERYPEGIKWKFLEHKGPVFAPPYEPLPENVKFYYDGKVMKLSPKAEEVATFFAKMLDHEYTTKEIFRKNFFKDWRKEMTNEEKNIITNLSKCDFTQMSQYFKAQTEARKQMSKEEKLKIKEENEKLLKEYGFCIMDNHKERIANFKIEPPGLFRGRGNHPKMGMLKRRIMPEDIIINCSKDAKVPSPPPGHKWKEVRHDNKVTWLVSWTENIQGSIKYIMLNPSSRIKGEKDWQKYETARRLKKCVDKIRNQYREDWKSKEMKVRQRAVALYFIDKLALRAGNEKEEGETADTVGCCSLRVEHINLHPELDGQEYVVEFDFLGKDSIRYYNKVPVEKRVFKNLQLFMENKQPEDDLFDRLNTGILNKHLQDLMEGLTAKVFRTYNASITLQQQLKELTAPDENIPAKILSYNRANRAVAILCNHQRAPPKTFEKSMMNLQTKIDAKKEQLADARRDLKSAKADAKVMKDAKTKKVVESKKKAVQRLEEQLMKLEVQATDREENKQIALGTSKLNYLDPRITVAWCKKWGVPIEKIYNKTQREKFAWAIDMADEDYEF
Method in brief: (§3)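 pBR322 (100 ng) with recombinant human topo I (0.4 units) in 10 mM Tris-HCl pH 7.9, 150 mM NaCl, 0.1% BSA, 1 mM spermidine, 5% glycerol, 30 min at 37 °C. Stopped with sarcosyl/glycerol/dye and run on 1% agarose/TAE at 15 V for 7 h. EtBr-stained; supercoiled DNA quantified as % inhibition. Relative values are the ratio to the camptothecin control.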

[5] = tested on: T47D; assay: Cytotoxicity against human T47D cells after 72 hrs by cell counting kit-8 analysis; type: functional, cell-based; method in brief: as §1
[6] = target: DNA topoisomerase 2-alpha (Homo sapiens) (UniProt P11388); assay: Inhibition of human DNA topoisomerase 2 alpha-mediated DNA relaxation at 100 uM incubated for 30 mins using pBR322 DNA substrate by ethidium bromide dye-based agarose gel electrophoresis; method in brief: as §2
[7] = target: T1, DNA topoisomerase 1 (Homo sapiens); assay: Inhibition of human recombinant DNA topoisomerase 1-mediated DNA relaxation at 100 uM incubated for 30 mins using pBR322 DNA substrate by ethidium bromide dye-based agarose gel electrophoresis relative to control camptothecin; method in brief: as §3
[8] = tested on: MCF-10A; assay: Cytotoxicity against human MCF10A cells after 72 hrs by cell counting kit-8 analysis; type: cell-based; method in brief: as §1
[9] = target: T1, DNA topoisomerase 1 (Homo sapiens); assay: Inhibition of human recombinant DNA topoisomerase 1-mediated DNA relaxation at 20 uM incubated for 30 mins using pBR322 DNA substrate by ethidium bromide dye-based agarose gel electrophoresis; method in brief: as §3
[10] = target: DNA topoisomerase 2-alpha (Homo sapiens) (UniProt P11388); assay: Inhibition of human DNA topoisomerase 2 alpha-mediated DNA relaxation at 20 uM incubated for 30 mins using pBR322 DNA substrate by ethidium bromide dye-based agarose gel electrophoresis; method in brief: as §2
[11] = target: DNA topoisomerase 2-alpha (Homo sapiens) (UniProt P11388); assay: Inhibition of human DNA topoisomerase 2 alpha-mediated DNA relaxation at 20 uM incubated for 30 mins using pBR322 DNA substrate by ethidium bromide dye-based agarose gel electrophoresis relative to control etoposide; method in brief: as §2
[12] = target: T1, DNA topoisomerase 1 (Homo sapiens); assay: Inhibition of human recombinant DNA topoisomerase 1-mediated DNA relaxation at 20 uM incubated for 30 mins using pBR322 DNA substrate by ethidium bromide dye-based agarose gel electrophoresis relative to control camptothecin; method in brief: as §3
[13] = species on record: Sus scrofa; assay: Induction of porcine brain tubulin polymerization at 10 uM after 61 mins by spectroscopic analysis
Method in brief: (§4)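 Porcine brain tubulin at 1.5 mg/mL final in cold PEM buffer (80 mM Na-PIPES pH 6.9, 1 mM MgCl₂, 30% glycerol, 1 mM EGTA) with 1 mM GTP. Compounds were dissolved in DMSO and diluted in PEM. They were pre-warmed 2 min at 37 °C before tubulin was added. DMSO vehicle and paclitaxel controls. A340 was read each minute for 61 min at 37 °C.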

[14] = species on record: Sus scrofa; assay: Inhibition of porcine brain tubulin polymerization at 10 uM after 61 mins by spectroscopic analysis; method in brief: as §4

Ratio [3] | inhibition [4] [%] | inhibition [6] [%] | Ratio [7] | inhibition [9] [%] | inhibition [10] [%] | Ratio [11] | Ratio [12] | Tubulin polymerization induction [13] | inhibition [14] | Activity [13] | Structure (SMILES) | pIC50 [1] | pIC50 [2] | pIC50 [5] | pIC50 [8]
0 | 2.3 | 0 | 0.04 | – | – | – | – | – | – | – | COc1ccc(-c2nc(-c3ccc(OC)c(OC)c3)cc3cc(C)ccc23)cc1 | 4.54 | < 4.30 | 5.48 | < 4.30
0.67 | 39.3 | 40.9 | 0.6 | 0 | 10.5 | 0.28 | 0 | – | – | – | COc1ccc(-c2cc3cc(C)ccc3c(-c3cccc(OCCCN(C)C)c3)n2)c(C)c1 | 6.06 | – | 6.54 | 5.22
0.11 | 0 | 7.4 | 0 | – | – | – | – | – | – | – | COc1ccc(-c2cc3ccccc3c(-c3ccc(OC)cc3)n2)cc1 | 5.55 | – | 6.07 | < 4.30
0.4 | 0.3 | 36.5 | 0.005 | – | 0 | 0 | – | – | – | – | COc1ccc(-c2cc3cc(C)ccc3c(-c3ccc(O)cc3)n2)cc1OC | 5.60 | 5.22 | 5.35 | 4.74
0.59 | 0 | 37.3 | 0 | – | 30.9 | 0.9 | – | inactive | inactive | – | COc1cc(OC)cc(-c2cc3ccccc3c(-c3cccc(O)c3)n2)c1 | 6.08 | – | 6.12 | 5.17
0.04 | 73.1 | 2.5 | 1.12 | 71.5 | – | – | 2.5 | inactive | inactive | – | COc1cc(OC)cc(-c2cc3ccc(N(C)C)cc3c(-c3cccc(N)c3)n2)c1 | 5.60 | – | 5.44 | 4.38
0.32 | 47.9 | 20.2 | 0.81 | 12.1 | – | – | 0.38 | – | – | – | COc1ccc(-c2cc3ccccc3c(-c3cccc(OCCCN(C)C)c3)n2)cc1 | 5.76 | – | 6.80 | 4.99
1.24 | 79.6 | 75.8 | 1.22 | 0 | 15.3 | 0.41 | 0 | – | – | – | COc1ccc(-c2cc3cc(C)ccc3c(-c3ccc(OCCN(C)C)cc3)n2)cc1OC | 6.01 | – | 5.63 | 5.27
1.07 | 9.4 | 84.3 | 0.12 | – | 0 | 0 | – | – | – | – | COc1ccc(-c2cc3ccccc3c(-c3cccc(O)c3)n2)cc1 | 5.92 | 5.27 | 6.24 | 5.11
0.81 | 3.7 | 49.6 | 0.05 | – | 13.2 | 0.35 | – | – | – | – | COc1ccc(-c2cc3cc(C)ccc3c(-c3cccc(OCCN(C)C)c3)n2)c(C)c1 | 5.66 | – | 6.22 | 5.20
0 | 43.2 | 0 | 0.58 | 0 | – | – | 0 | – | – | – | COc1ccc(-c2cc3ccccc3c(-c3cccc(OC)c3)n2)cc1 | 5.89 | < 4.30 | 6.07 | < 4.30
0 | 4.6 | 0 | 0.06 | – | – | – | – | – | – | – | COc1cc(OC)cc(-c2cc3cc(OC)c(OC)cc3c(-c3cccc(O)c3)n2)c1 | 6.27 | 5.09 | 5.41 | 5.23
– | – | – | – | – | – | – | – | – | 100% | – | COc1ccc(/C=C\c2cc(OC)c(OC)c(OC)c2)cc1O | – | – | – | –
0.26 | 0 | 16.7 | 0 | – | – | – | – | – | – | – | COc1cc(OC)cc(-c2cc3ccccc3c(-c3cccc(OC)c3)n2)c1 | 5.93 | – | 5.95 | < 4.30
0.82 | 0 | 51.2 | 0 | – | 40 | 1.17 | – | inactive | inactive | – | COc1cc(OC)cc(-c2cc3ccccc3c(-c3ccc(O)cc3)n2)c1 | 5.56 | – | 6.11 | 5.14
– | – | – | – | – | – | – | – | – | – | – | COc1cccc2c1C(=O)c1c(O)c3c(c(O)c1C2=O)C[C@@](O)(C(=O)CO)C[C@@H]3O[C@H]1C[C@H](N)[C@H](O)[C@H](C)O1 [DOXORUBICIN HYDROCHLORIDE] | – | – | – | 6.03
– | – | – | – | – | – | – | – | – | – | Active | CC(=O)O[C@H]1C(=O)[C@@]2(C)[C@H]([C@H](OC(=O)c3ccccc3)[C@]3(O)C[C@H](OC(=O)[C@H](O)[C@@H](NC(=O)c4ccccc4)c4ccccc4)C(C)=C1C3(C)C)[C@]1(OC(C)=O)CO[C@@H]1C[C@@H]2O | – | – | – | –
0.11 | 7.2 | 6.9 | 0.11 | – | – | – | – | – | – | – | COc1ccc(-c2cc3cc(C)ccc3c(-c3cccc(N)c3)n2)cc1OC | 5.57 | – | 6.35 | 5.25
0.38 | 1.7 | 34.5 | 0.03 | – | 0.4 | 0.01 | – | – | – | – | COc1ccc(-c2cc3cc(C)ccc3c(-c3cccc(O)c3)n2)cc1OC | 6.43 | 5.19 | 5.36 | 4.87
0 | 2.9 | 0 | 0.05 | – | – | – | – | – | – | – | COc1cccc(-c2nc(-c3ccc(OC)c(OC)c3)cc3cc(C)ccc23)c1 | 5.74 | < 4.30 | 5.10 | < 4.30
0 | 6.7 | 0 | 0.09 | – | – | – | – | – | – | – | COc1ccc(-c2cc3ccccc3c(-c3ccc(O)cc3)n2)cc1 | < 4.30 | < 4.30 | 5.91 | < 4.30
0.37 | 0 | 23.6 | 0 | – | – | – | – | – | – | – | COc1cc(OC)cc(-c2cc3ccccc3c(-c3cccc(N)c3)n2)c1 | 5.39 | – | 6.01 | < 4.30
0.12 | 0 | 7.7 | 0 | – | – | – | – | – | – | – | COc1ccc(-c2cc3ccccc3c(-c3cccc(N)c3)n2)cc1 | 5.63 | – | 6.02 | 4.73
